In ChEMBL document CHEMBL3745683, “Regulatory effect of hydroquinone-tetraethylene glycol conjugates on zebrafish pigmentation” (Bioorg Med Chem Lett, 2016):
Active and inactive are the calls of the source.

Key:
[1] = 1-Octanol-water partition coefficient, log P of the compound by UV spectrophotometry-based shake flask method; assay type: physicochemical
[2] = Cytotoxicity against human HF16 cells assessed as decrease in cell viability at 200 uM after 24 hrs by MTT assay; assay type: cell-based
Outline: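 HF-16 human fetal foreskin fibroblasts exposed to compound at 200 μM, with 0.1% DMSO as vehicle control, for 24 hr. Viability was read by MTT assay. Data are means ± SEM, compared against the vehicle control.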

[3] = species on record: Danio rerio; assay: Depigmentation effect on zebrafish assessed as eye color change from black to gray incubated for 63 hrs post fertilization by microscopic analysis; assay type: functional, organism-based
Outline: (§1)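 Synchronized zebrafish embryos were kept in embryo medium containing compound at 50, 100 or 200 μM, added from DMSO to a final 0.1%. Mock control was 0.1% DMSO; positive control was HQ at 100 μM. Larval pigment spots were selected manually from dorsal-view microscope images, excluding eyes and yolk. Image analysis gave binary threshold, histogram and black-spot size; eye colour was scored visually. Data are means ± SEM versus mock.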

[4] = species on record: Danio rerio; assay: Depigmentation effect on zebrafish assessed as increase in binary threshold incubated for 63 hrs post fertilization by microscopic analysis; assay type: functional, organism-based; outline: as §1
[5] = species on record: Danio rerio; assay: Depigmentation effect on zebrafish assessed as increase in histogram of black spots incubated for 63 hrs post fertilization by microscopic analysis; assay type: functional, organism-based; outline: as §1
[6] = species on record: Danio rerio; assay: Depigmentation effect on zebrafish assessed as decrease in size of black spots incubated for 63 hrs post fertilization by microscopic analysis; assay type: functional, organism-based; outline: as §1
[7] = Photostability of compound after 18 hrs under UV irradition condition; assay type: physicochemical
Outline: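 Compound at 0.1 mM in 1X PBS, pH 7.4, was exposed to UV at ambient conditions for 18 h. UV spectra were compared before and after exposure; the HQ absorption band is at 289 nm.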

[8] = Drug degradation of compound assessed as Cu2+-mediated oxidation; assay type: physicochemical
Outline: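 Compound at 0.1 mM in 1X PBS, pH 7.4, was treated with 20 μM Cu2+. UV absorption spectra were recorded over a time course.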

[9] = Drug degradation assessed as hydrolysis in 1M NaOH […] by HPLC analysis; assay type: physicochemical; settings: buffer
[10] = species on record: Danio rerio; assay: Inhibition of pigmentation in zebrafish assessed as decrease in size of black spots pre-treated with 0.2 mM compound at 9 hrs post fertilization followed by mock treatment for 37 hrs by microscopic analysis; assay type: functional, organism-based
[11] = species on record: Danio rerio; assay: Inhibition of pigmentation in zebrafish assessed as increase in histogram of black spots pre-treated with 0.2 mM compound at 9 hrs post fertilization followed by mock treatment for 37 hrs by microscopic analysis; assay type: functional, organism-based
[12] = species on record: Danio rerio; assay: Inhibition pigmentation in zebrafish assessed as increase in binary threshold pre-treated with 0.2 mM compound at 9 hrs post fertilization followed by mock treatment for 37 hrs by microscopic analysis; assay type: functional, organism-based
[13] = species on record: Danio rerio; assay: Inhibition of alpha-MSH-induced pigmentation in zebrafish assessed as increase in binary threshold pre-treated with 0.2 mM compound at 9 hrs post fertilization followed by compound exposure for 37 hrs by microscopic analysis; assay type: functional, organism-based
[14] = species on record: Danio rerio; assay: Inhibition of alpha-MSH-induced pigmentation in zebrafish assessed as increase in histogram of black spots pre-treated with 0.2 mM compound at 9 hrs post fertilization followed by compound exposure for 37 hrs by microscopic analysis; assay type: functional, organism-based
[15] = species on record: Danio rerio; assay: Inhibition of alpha-MSH-induced pigmentation in zebrafish assessed as decrease in size of black spots pre-treated with 0.2 mM compound at 9 hrs post fertilization followed by compound exposure for 37 hrs by microscopic analysis; assay type: functional, organism-based
[16] = Drug degradation assessed as hydrolysis at pH 3 to 9 by HPLC analysis; assay type: physicochemical; settings: buffer
[17] = species on record: Danio rerio; assay: Inhibition pigmentation in zebrafish assessed as increase in binary threshold pre-treated with 0.2 mM compound at 9 hrs post fertilization followed by compound exposure for 37 hrs by microscopic analysis; assay type: functional, organism-based
[18] = species on record: Danio rerio; assay: Inhibition of pigmentation in zebrafish assessed as increase in histogram of black spots pre-treated with 0.2 mM compound at 9 hrs post fertilization followed by compound exposure for 37 hrs by microscopic analysis; assay type: functional, organism-based
[19] = species on record: Danio rerio; assay: Inhibition of pigmentation in zebrafish assessed as decrease in size of black spots pre-treated with 0.2 mM compound at 9 hrs post fertilization followed by compound exposure for 37 hrs by microscopic analysis; assay type: functional, organism-based

| logP [1] | Stability [7] | Stability [8] | Stability [9] | Drug degradation ([8]; TDE = time-dependent effect) | Stability [16] | Compound | Activity [2] | Activity [3] | Activity [4] | Activity [5] | Activity [6] | inhibition [10] | inhibition [11] | inhibition [12] | inhibition [13] | inhibition [14] | inhibition [15] | inhibition [17] | inhibition [18] | inhibition [19] |
| --- | --- | --- | --- | --- | --- | --- | --- | --- | --- | --- | --- | --- | --- | --- | --- | --- | --- | --- | --- | --- |
| -0.036 | Stable | Stable | Unstable |  |  | COCCOCCOCCOCC(=O)Oc1ccc(O)cc1 | Toxic | Dose-dependent effect | Dose-dependent effect | Dose-dependent effect | Dose-dependent effect |  |  |  |  |  |  |  |  |  |
| 0.25 | Unstable |  |  | tde |  | Oc1ccc(O)cc1 [HYDROQUINONE] | Toxic |  |  |  |  |  |  |  |  |  |  |  |  |  |
| -0.026 | Stable | Stable |  |  | Stable | COCCOCCOCCOCCOc1ccc(O)cc1 | Non-toxic | Dose-dependent effect | Dose-dependent effect | Dose-dependent effect | Dose-dependent effect | inactive | inactive | inactive | Active | Active | Active | Active | Active | Active |
